In ChEMBL document CHEMBL1149311, “Synthesis and antitumor activity of methyltriazene prodrugs simultaneously releasing DNA-methylating agents and the antiresistance drug O(6)-benzylguanine” (J Med Chem, 2004):

What was measured:
HL-60 = experiment: Antitumor activity against human HL60 cells; type: functional
In short: (§1)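 Tested in the NCI in vitro disease-oriented human tumor cell screen. The endpoints are IC50 (molar concentration giving 50% growth inhibition), TGI (total growth inhibition) and LC50 (50% net cell death). The maximal concentration tested was 100 μM. Subpanel values are means of several individual cell lines.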

K562 = experiment: Antitumor activity against human K562 cells; type: functional; in short: as §1
EKVX = experiment: Antitumor activity against human EKVX cells; type: functional; in short: as §1
HOP-62 = experiment: Antitumor activity against human HOP62 cells; type: functional; in short: as §1
NCI-H322M = experiment: Antitumor activity against human NCI-H322M cells; type: functional; in short: as §1
NCI-H460 = experiment: Antitumor activity against human NCI-H460 cells; type: functional; in short: as §1
HCT-15 = experiment: Antitumor activity against human HCT15 cells; type: functional; in short: as §1
KM12 = experiment: Antitumor activity against human KM12 cells; type: functional; in short: as §1
SW-620 = experiment: Antitumor activity against human SW620 cells; type: functional
In short: (§2)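 NCI in vitro disease-oriented tumour cell line screen. Read-outs are IC50 (molar concentration giving 50% growth inhibition), TGI (molar concentration giving total inhibition of net growth) and LC50 (molar concentration giving 50% net cell death). The maximal concentration tested was 100 μM.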

SF-268 = experiment: Antitumor activity against human SF268 cells; type: functional; in short: as §1
SF-295 = experiment: Antitumor activity against human SF295 cells; type: functional; in short: as §1
SNB-19 = experiment: Antitumor activity against human SNB19 cells; type: functional; in short: as §1
SNB-75 = experiment: Antitumor activity against human SNB75 cells; type: functional; in short: as §2
U-251 = experiment: Antitumor activity against human U251 cells; type: functional; in short: as §2
[1] = Antitumor activity against human LOX IMV1 cells; type: functional, cell-based; in short: as §1
M14 = experiment: Antitumor activity against human M14 cells; type: functional; in short: as §1
SK-MEL-2 = experiment: Antitumor activity against human SK-MEL-2 cells; type: functional; in short: as §1
UACC-257 = experiment: Antitumor activity against human UACC257 cells; type: functional; in short: as §2
OVCAR-3 = experiment: Antitumor activity against human OVCAR-3 cells; type: functional; in short: as §1
OVCAR-4 = experiment: Antitumor activity against human OVCAR4 cells; type: functional; in short: as §1
SK-OV-3 = experiment: Antitumor activity against human SKOV3 cells; type: functional; in short: as §1
786-0 = experiment: Antitumor activity against human 786-0 cells; type: functional; in short: as §1
CAKI-1 = experiment: Antitumor activity against human CAKI1 cells; type: functional; in short: as §1
UO-31 = experiment: Antitumor activity against human UO31 cells; type: functional; in short: as §2
PC-3 = experiment: Antitumor activity against human PC3 cells; type: functional; in short: as §1
DU-145 = experiment: Antitumor activity against human DU145 cells; type: functional; in short: as §1
MCF7 = experiment: Antitumor activity against human MCF7 cells; type: functional; in short: as §1
MDA-MB-231 = experiment: Antitumor activity against human MDA-MB-231 cells; type: functional; in short: as §1
Hs-578T = experiment: Antitumor activity against human HS578T cells; type: functional; conditions: Homo sapiens, Hs-578T; in short: as §1
MDA-MB-435 = experiment: Antitumor activity against human MDA-MB-435 cells; type: functional; in short: as §1
BT-549 = experiment: Antitumor activity against human BT549 cells; type: functional; in short: as §1
T47D = experiment: Antitumor activity against human T47D cells; type: functional; in short: as §2
[2] = Half life of hydrolysis in deuterated phosphate buffer at pD 7.8; conditions: deuterated phosphate buffer, pH 7.8
SK-MEL-28 = experiment: Antitumor activity against human SK-MEL-28 cells; type: functional; in short: as §1
NCI [3] = experiment: Antitumor activity against human NCI leukemia cell line panel; type: functional, cell-based; in short: as §1
[4] = system: Non-small cell lung cancer cell line; experiment: Antitumor activity against human NCI non-small cell lung cancer cell line panel; type: functional, cell-based; in short: as §1
NCI [5] = experiment: Antitumor activity against human NCI colon cancer cell line panel; type: functional, cell-based; in short: as §1
NCI [6] = experiment: Antitumor activity against human NCI CNS cancer cell line panel; type: functional, cell-based; in short: as §1
NCI [7] = experiment: Antitumor activity against NCI human melanoma cell line panel; type: functional, cell-based; in short: as §1
NCI [8] = experiment: Antitumor activity against human NCI renal cancer cell line panel; type: functional, cell-based; in short: as §1
HOP-92 = experiment: Antitumor activity against human HOP92 cells; type: functional; in short: as §1
[9] = read-out: Log LC50 (the source's name) (converted)
[10] = read-out: LC50 (the source's name)

CN(/N=N/c1nc(OCc2ccccc2)c2nc[nH]c2n1)C(=O)Oc1ccc([N+](=O)[O-])cc1
GI50 (HL-60): 12 µM | CC50 (HL-60; [9]): > 50.1 µM | TGI (HL-60; read-out: Log TGI (converted)): > 50.1 µM | GI50 (K562): 12 µM | CC50 (K562; [9]): > 50.1 µM | TGI (K562; read-out: Log TGI (converted)): > 50.1 µM | GI50 (EKVX): 11.5 µM | CC50 (EKVX; [9]): > 50.1 µM | TGI (EKVX; read-out: Log TGI (converted)): 36.3 µM | GI50 (HOP-62): 28.8 µM | LC50 (HOP-62): > 50.1 µM | TGI (HOP-62; read-out: Log TGI (converted)): > 50.1 µM | GI50 (NCI-H322M): 9.33 µM | CC50 (NCI-H322M; [9]): 45.7 µM | TGI (NCI-H322M; read-out: Log TGI (converted)): 20.9 µM | GI50 (NCI-H460): 6.76 µM | CC50 (NCI-H460; [9]): > 50.1 µM | TGI (NCI-H460; read-out: Log TGI (converted)): 31.6 µM | GI50 (HCT-15): 8.91 µM | CC50 (HCT-15; [9]): 44.7 µM | TGI (HCT-15; read-out: Log TGI (converted)): 20 µM | GI50 (KM12): 8.51 µM | CC50 (KM12; [9]): 41.7 µM | TGI (KM12; read-out: Log TGI (converted)): 18.6 µM | GI50 (SW-620): 9.12 µM | CC50 (SW-620; [9]): > 50.1 µM | TGI (SW-620; read-out: Log TGI (converted)): 26.3 µM | GI50 (SF-268): 9.33 µM | CC50 (SF-268; [9]): > 50.1 µM | TGI (SF-268; read-out: Log TGI (converted)): 29.5 µM | GI50 (SF-295): 11.2 µM | CC50 (SF-295; [9]): > 50.1 µM | TGI (SF-295; read-out: Log TGI (converted)): 33.9 µM | GI50 (SNB-19): 9.55 µM | LC50 (SNB-19): > 50.1 µM | TGI (SNB-19; read-out: Log TGI (converted)): 28.2 µM | CC50 (SNB-75; [9]): > 50.1 µM | TGI (SNB-75; read-out: Log TGI (converted)): > 50.1 µM | GI50 (U-251): 7.59 µM | CC50 (U-251; [9]): 31.6 µM | TGI (U-251; read-out: Log TGI (converted)): 15.1 µM | GI50 [1]: 1.15 µM | IC50 [1]: 1.1 µM | CC50 [1, 10]: 27 µM | CC50 [1, 9]: 26.9 µM | TGI ([1]; read-out: Log TGI (converted)): 10.7 µM | TGI ([1]; read-out: TGI): 11 µM | GI50 (M14): 8.91 µM | CC50 (M14; [9]): 38 µM | TGI (M14; read-out: Log TGI (converted)): 18.2 µM | GI50 (SK-MEL-2): 12 µM | CC50 (SK-MEL-2; [9]): > 50.1 µM | TGI (SK-MEL-2; read-out: Log TGI (converted)): 28.2 µM | GI50 (UACC-257): 38.9 µM | CC50 (UACC-257; [9]): > 50.1 µM | TGI (UACC-257; read-out: Log TGI (converted)): > 50.1 µM | GI50 (OVCAR-3): 9.55 µM | LC50 (OVCAR-3): > 50.1 µM | TGI (OVCAR-3; read-out: Log TGI (converted)): 24.5 µM | GI50 (OVCAR-4): 22.9 µM | CC50 (OVCAR-4; [9]): > 50.1 µM | TGI (OVCAR-4; read-out: Log TGI (converted)): > 50.1 µM | GI50 (SK-OV-3): 10.5 µM | CC50 (SK-OV-3; [9]): > 50.1 µM | TGI (SK-OV-3; read-out: Log TGI (converted)): 28.8 µM | GI50 (786-0): 8.71 µM | LC50 (concentration giving 50% net cell death) (786-0): > 50.1 µM | TGI (786-0; read-out: Log TGI (converted)): 23.4 µM | GI50 (CAKI-1): 11 µM | CC50 (CAKI-1; [9]): > 50.1 µM | TGI (CAKI-1; read-out: Log TGI (converted)): 35.5 µM | GI50 (UO-31): 6.61 µM | CC50 (UO-31; [9]): 29.5 µM | TGI (UO-31; read-out: Log TGI (converted)): 13.8 µM | GI50 (PC-3): 10.7 µM | CC50 (PC-3; [9]): > 50.1 µM | TGI (PC-3; read-out: Log TGI (converted)): 26.9 µM | GI50 (DU-145): 9.12 µM | CC50 (DU-145; [9]): 42.7 µM | TGI (DU-145; read-out: Log TGI (converted)): 19.5 µM | GI50 (MCF7): 12.3 µM | CC50 (MCF7; [9]): > 50.1 µM | TGI (MCF7; read-out: Log TGI (converted)): > 50.1 µM | GI50 (MDA-MB-231): 5.75 µM | CC50 (MDA-MB-231; [9]): > 50.1 µM | TGI (MDA-MB-231; read-out: Log TGI (converted)): 18.6 µM | GI50 (Hs-578T): 8.71 µM | CC50 (Hs-578T; [9]): > 50.1 µM | TGI (Hs-578T; read-out: Log TGI (converted)): 29.5 µM | GI50 (MDA-MB-435): 12.3 µM | CC50 (MDA-MB-435; [9]): > 50.1 µM | TGI (MDA-MB-435; read-out: Log TGI (converted)): 39.8 µM | GI50 (BT-549): 7.41 µM | CC50 (BT-549; [9]): > 50.1 µM | TGI (BT-549; read-out: Log TGI (converted)): 20.4 µM | GI50 (T47D): 14.1 µM | CC50 (T47D; [9]): > 50.1 µM | TGI (T47D; read-out: Log TGI (converted)): 32.4 µM | half-life [2]: 23 min | GI50 (SK-MEL-28): 12.3 µM | CC50 (SK-MEL-28; [9]): > 50.1 µM | TGI (SK-MEL-28; read-out: Log TGI (converted)): > 50.1 µM | IC50 (NCI [3]): 14 µM | TGI (NCI [3]): 50 µM | CC50 (NCI [3]; [10]): 50 µM | IC50 [4]: 11 µM | TGI [4]: 29 µM | CC50 [4, 10]: 47 µM | IC50 (NCI [5]): 9 µM | TGI (NCI [5]): 21 µM | CC50 (NCI [5]; [10]): 43 µM | IC50 (NCI [6]): 9 µM | TGI (NCI [6]): 30 µM | CC50 (NCI [6]; [10]): 47 µM | IC50 (NCI [7]): 8 µM | TGI (NCI [7]): 23 µM | CC50 (NCI [7]; [10]): 40 µM | IC50 (NCI [8]): 9 µM | TGI (NCI [8]): 25 µM | CC50 (NCI [8]; [10]): 44 µM | GI50 (HOP-92): 7.24 µM | CC50 (HOP-92; [9]): > 50.1 µM | TGI (HOP-92; read-out: Log TGI (converted)): 26.3 µM
